# Assay results gathered from unrelated publications.
# Protocols differ between the studies behind these lines.
# Target: Fibroblast growth factor receptor 2 (FGFR2, Homo sapiens, UniProt P21802)
Structure (SMILES),test,conditions,remaining binding [%]
C[C@H](NC(=O)c1cnc2n1[C@](C)(Cc1ccc(C#N)cc1)C(=O)N2c1cc(Cl)c(F)c(Cl)c1)C(=O)NC1(c2ccccn2)CC1,"cell-free assay, competition with immobilised ligand",1 µM,100
N[C@H]1CCN(c2nccc(-c3cnn4ncccc34)n2)C1,binding,1 µM,92
CCOCCn1cc(C(=O)Nc2ccc(-n3nc(-c4cccnc4)cc3C(F)(F)F)cn2)ccc1=O,"cell-free assay, competition with immobilised ligand",1 µM,49
O=C(Nc1c[nH]nc1C(=O)NC1CCNCC1)c1cc(F)cc(F)c1,"binding, competition with immobilised ligand",1 µM,100
COc1ccnn2ncc(-c3ccnc(N(C)C)n3)c12,binding,1 µM,100
O=C(c1ccc(Nc2nccc(-c3cc4ccccc4s3)n2)cc1)N1CCC(N2CCCC2)CC1,"binding, competition with immobilised ligand",1 µM,77
F[C@@H]1CCN(c2nccc(-c3cnn4ncccc34)n2)C1,binding,1 µM,100
Cc1cc(C)c(-n2ccn3nc(-c4cccnc4)cc23)cc1NC(=O)c1cc(C#N)cc(S(F)(F)(F)(F)F)c1,"cell-free assay, competition with immobilised ligand",0.1 µM,84.3
CNC(=O)[C@@H]1CC[C@@H](n2c(-c3ccc4cnccc4c3)nc3ccc(C(=O)NCc4cccc(C(N)=O)c4)cc32)C1,"binding, competition with immobilised ligand",1 µM,96
O=C(NCCCN1CCOCC1)c1ccc(Nc2ncc(Cl)c(-c3ccc(Cl)s3)n2)cc1,"binding, competition with immobilised ligand",1 µM,29
c1cncc(-c2cccc(Nc3nccc(NC4CCCCC4)n3)c2)c1,"binding, competition with immobilised ligand",10 µM,22
Nc1ncc2c(n1)-c1c([nH]c3ccc(C#CC4CC4)cc13)CCCC2,"binding, competition with immobilised ligand",1 µM,99
C=CC(=O)N1CCC(C(=O)NCC(=O)N2CCN(c3nc(-c4cnc(N)nc4C(F)F)nc(N4CCOCC4)n3)CC2)CC1,"binding, competition with immobilised ligand",1 µM,89
Cn1nc(C(=O)NCc2ccc(C(=O)O)cc2)cc1-c1ccc2[nH]ccc2c1,"cell-free assay, competition with immobilised ligand",0.1 µM,87
c1cnn2ncc(-c3ccnc(N4CCC45COC5)n3)c2c1,binding,1 µM,100
CN1CCN(c2cnc3c(C4CCN(C(=O)c5ccc(OC(F)(F)F)cc5N)CC4)ncnc3c2)CC1,"cell-free assay, competition with immobilised ligand",1 µM,100
COc1ncc2cc3ccccc3nc2c1C#N,"cell-free assay, competition with immobilised ligand",5 µM,93
